In the library only some 2.4% were active in any assay of this set; here they are far more common.
FID counter = displaces DNA intercalator in HCV helicase counter-screen. DNA fluorescent intercalator displacement, fluorescence. inhibition, % at 7.9 µM. 0.17% of 290,000 active; in the data active = inhibition above about 37%;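 note: higher means more ethidium bromide displaced from hairpin DNA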
TMEM16A inh = mouse TMEM16A channel inhibition, primary screen | Q8BHY3 | HEK293 TMEM16A/YFP iodide influx fluorescence, ionomycin | normalized B-score (activity score, 25-100; higher = stronger inhibition) at 10 µM | 1.2% of 310,000 active;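 active = ratio plate-corrected score three or more library SD toward inhibition, starting fluorescence score within five deviations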;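 note: score derived from kinetic fluorescence span divided by baseline fluorescence per well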
UBC13 inh = inhibitors of human UBC13 polyubiquitin chain formation; P61088; TR-FRET; inhibition, % at 20 µM; 0.47% of 330,000 active; AID 485273; in the data active = inhibition above about 45%, passing the limit was not always enough
Apaf-1 inh = blocks human Apaf-1 apoptosome activity; O14727; reconstituted apoptosome caspase-3 activity, DEVD-Rh110 fluorescence; 0.71% of 330,000 active; AID 489030; inhibition, % at 20 µM; active = inhibition of at least 40% at 20 µM
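System – cell-free apoptosome with Apaf-1, procaspase-3 and caspase-9 · Buffer or medium – pH 7.5 Hepes buffer with CHAPS, BSA, DTT · Also added – cytochrome c with DEVD-Rh110 · Times – 30 min compound preincubation, 50 min activation, room temperature · Technique – Rh110 fluorescence intensity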
ANO1 activ = activators or potentiators of mouse TMEM16A chloride channel. Q8BHY3. HEK293 TMEM16A/YFP-H148Q/I152L, iodide quench fluorescence; stronger effect = lower value. B-score at 10 µM. 0.3% of 340,000 active. AID 623877;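 active = fluorescence-ratio B-score plate-corrected deviation score at least 3 library SD below zero, with starting fluorescence score within 5 deviations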;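 note: channel opened by trigger with iodide after compound preincubation; score built on the fluorescence ratio of max minus min over baseline; more negative score means more quench and so TMEM16A activation or potentiation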
TMEM16A reconf = re-confirmation of mouse TMEM16A chloride channel inhibitors | HEK293 TMEM16A/YFP-H148Q, iodide quench fluorescence; ionomycin added to raise cell calcium | AID 652189 | shares compounds with TMEM16A inh | 39% of 2,300 active | inhibition, % at 10 µM;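 active = mean duplicate percent inhibition, scaled so buffer wells are 0 and the reference blocker 100, over three buffer SD above buffer mean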
TMEM16A Ca cntr = counter-screen for TMEM16A inhibitors: effect on calcium mobilization; shares compounds with TMEM16A inh; TMEM16A/YFP HEK293, Fluo4 calcium mobilization; calcium response (% of ionomycin), % at 10 µM; 2% of 2,300 active;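 active = duplicate-averaged calcium signal over 20% of the ionomycin maximum, relative to buffer baseline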;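 note: each well's signal is peak minus trough fluorescence divided by its pre-addition baseline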
YFP-HEK293 quench = acts in parental YFP-HEK293 cells lacking TMEM16A, counter-screen | shares compounds with TMEM16A inh | 2,300 tested, under 10 active | YFP ratio F(max-min)/F0 at 10 µM | AID 652233 | iodide YFP quench, ionomycin;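 active = yellow fluorescent protein signal ratio exceeding the buffer control mean by over 5 SD of those controls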;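 note: ratio is mean of duplicate wells from kinetic YFP trace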
ClC-1 inh = blocks the rat ClC-1 voltage-dependent chloride channel; shares compounds with TMEM16A inh; CHO ClC-1-YFP, iodide influx fluorescence quench; iodide control reads 0, buffer control 100; ratio percent, % at 10 µM; 2,300 tested, under 10 active;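 active = duplicate-mean ratio percent above the mean of iodide-only control wells, which defines zero, plus 5 of their SD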;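 note: higher percent means stronger block of ClC-1 iodide influx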
Hits are given with their value; . = inactive; / = no result given.

SMILES | FID counter | TMEM16A inh | UBC13 inh | Apaf-1 inh | ANO1 activ | TMEM16A reconf | TMEM16A Ca cntr | YFP-HEK293 quench | ClC-1 inh
O=C1CN2CCC1C/C2=C\c1ccnc2c(Cl)cccc12 (stereo not drawn) | . | . | . | . | . | / | / | / | /
CSc1ncc(Cl)c(C(=O)C(C#N)c2nc3c(C)cc(C)cc3c(=O)[nH]2)n1 (stereo not drawn) | . | 100 | . | . | . | 59% | . | . | .
CCOc1ccc(C(=O)NCC(=O)NCCSc2ccc(Br)cc2)cc1OCC | / | / | / | / | . | / | / | / | /
CCOC(=O)c1nnn(-c2nonc2-n2cccc2)c1CN1CCC(C)CC1 | . | 100 | . | . | / | 18% | . | . | .
CC(=O)Nc1ccc(NC(=O)c2ccc(Cl)c(S(=O)(=O)N3CCc4ccccc43)c2)cc1 | / | / | / | / | . | / | / | / | /
Clc1ccc(Cc2ccc(SCc3ccccc3)nn2)c(Cl)c1 | . | 25 | . | . | . | . | . | . | .
Cc1ccc(-c2cc(C(F)(F)F)n3nc(C(=O)NCCCn4ccnc4)cc3n2)cc1C | . | . | . | . | . | / | / | / | /
O=C(CC1C=Cc2ccccc2N1C(=O)c1ccccc1)c1ccccc1 (stereo not drawn) | . | 100 | . | . | . | 20% | . | . | .
COc1ccc(S(=O)(=O)Nc2ccccc2C(=O)NCc2cccnc2)cc1OC | . | . | . | . | . | / | / | / | /
O=C(NCc1cccnc1)c1ccc(COc2ccccc2Cl)cc1 | . | 25 | . | . | . | 19% | . | . | .
Cc1nc2ccccc2cc1OCc1ccccc1 | . | 100 | . | . | . | 32% | . | . | .
CCOC(=O)c1c(-c2cccs2)csc1NC(=O)C(C)(C)C | . | 25 | . | . | . | 33% | . | . | .
O=C(CN(Cc1ccc(Cl)cc1)C(=O)c1csnn1)NCc1ccccc1 | . | . | . | . | . | / | / | / | /
Cc1cc(C2(c3ccc(O)c(C)c3)C(=O)Nc3ccccc32)ccc1O | . | 100 | . | . | . | . | . | . | .
COC(=O)c1cc(CSc2nc3ccccc3c(=O)n2C)oc1C | . | 100 | . | . | . | 34% | . | . | .
Cc1ccc(-n2nc3c(=O)n(C(C)C(=O)NCCC4=CCCCC4)nc(C)c3c2C)cc1 (stereo not drawn) | . | 25 | . | . | . | . | . | . | .
COC(=O)C(C)Oc1ccc(-c2nccc(-c3ccccn3)n2)cc1 (stereo not drawn) | . | . | . | . | . | / | / | / | /
CCCOc1ccccc1Cn1c(=O)oc2ccc(C)cc21 | . | 100 | . | . | . | . | . | . | .
C#CCOCCOCCOCCNc1nc(N2CCN(C(=O)[C@H](CCC(=O)O)n3cc([C@@H](N)CCCCN)nn3)CC2)nc(N2CCN(C(=O)[C@H](CCC(=O)O)n3cc([C@@H](N)CCCCN)nn3)CC2)n1 | / | / | . | . | / | / | / | / | /
O=C(COC(=O)Cn1nnc2ccccc21)Nc1ccccc1Br | . | . | . | . | . | / | / | / | /
CC[n+]1c(/C=C(\C)SC)sc2ccccc21 | . | . | . | . | . | / | / | / | /
COc1ccc(-c2c3c(nc4sc5c(Cl)nc(C)nc5c24)CCC3)cc1 | . | 100 | . | . | . | . | . | . | .
Cc1oc2cc([N+](=O)[O-])c(O)c([N+](=O)[O-])c2c1C(=O)c1ccc(Cl)cc1 | . | 25 | . | . | . | 32% | . | . | .
CC(=O)c1cccc(NC(=S)NC(=O)c2cccc(Cl)c2)c1 | . | 25 | . | . | . | . | 28% | . | .
COc1cc(OC)c2c(C)cc(=O)oc2c1C(CCN1CCOCC1)c1ccc2c(c1)OCO2 (stereo not drawn) | / | . | . | . | . | / | / | / | /
SMILES | FID counter | TMEM16A inh | UBC13 inh | Apaf-1 inh | ANO1 activ | TMEM16A reconf | TMEM16A Ca cntr | YFP-HEK293 quench | ClC-1 inh
O=C(N/N=C/c1cc2c(cc1[N+](=O)[O-])OCO2)c1ccc2c(c1)OCO2 | . | . | . | . | . | / | / | / | /
Cc1cccc(OCCCC(=O)NNC(=O)CCN2CCN(c3ccccc3)CC2)c1 | / | . | . | . | . | / | / | / | /
CCOc1ccc(S(=O)(=O)N(C)CC(=O)NCc2ccccn2)cc1Cl | . | . | . | . | . | / | / | / | /
CSc1nc(-c2ccc(Cl)cc2Cl)[nH]c(=O)c1C#N | . | 25 | . | . | . | 50% | . | . | .
Cn1c(=O)c([N+](=O)[O-])c(N2CCSCC2)c2ccccc21 | . | . | . | . | . | / | / | / | /
C(/C=C/c1ccccc1)=N/N1CCN(c2ccccc2)CC1 | . | 25 | . | . | . | . | . | . | .
O=C(Nc1ccc(S(=O)(=O)N2CCCC2)cc1)c1ccc(CN2CCOCC2)cc1 | . | 100 | . | . | . | 46% | . | . | .
CCS(=O)(=O)C1=NN2C(=N)/C(=C\c3ccc(SCc4ccco4)o3)C(=O)N=C2S1 | . | / | / | / | . | / | / | / | /
CCOC(=O)C1(Cc2cccc(OC)c2)CCN(C/C=C/c2ccc(OC)cc2)CC1 | . | 25 | . | . | . | . | . | . | .
Cc1cc(C)c(C)c(S(=O)(=O)N2CCC(C(=O)NNC(=O)c3ccccc3O)CC2)c1C | / | . | . | . | . | / | / | / | /
Cc1nn(-c2ccc(Cl)cc2)c2[nH]c(CCl)cc(=O)c12 | . | 100 | . | . | . | 46% | . | . | .
O=C(NCC(c1ccco1)N1CCc2ccccc2C1)c1cccc(Br)c1 (stereo not drawn) | / | . | . | . | . | / | / | / | /
COc1ccc(CCNc2nc(-c3ccncc3)cs2)cc1OC | . | . | . | . | . | / | / | / | /
CN(C)S(=O)(=O)c1cc(NC(=O)CNCc2ccc(F)cc2)ccc1Cl | . | . | . | . | . | / | / | / | /
COc1ccc(-n2nc(C(=O)NCC(=O)NCCC3=CCCCC3)c3ccccc3c2=O)cc1 | . | . | . | . | . | / | / | / | /
Cc1csc(=O)n1CC(=O)OCC(=O)c1ccc(Br)cc1 | / | . | . | . | . | / | / | / | /
CCn1c(C)nc2cc(C(=O)N/N=C(\C)c3ccccc3O)ccc21 | . | . | . | . | . | / | / | / | /
O=C(COc1ccc(Br)cc1)NCCO | . | . | . | . | . | / | / | / | /
O=S(=O)(c1cccc2nonc12)N1CCCCCC1 | . | . | . | . | . | . | . | . | .
Clc1ccc(-c2nnc(CSc3nnc(-c4cccs4)n3Cc3ccccc3)o2)cc1 | . | 25 | . | . | . | 42% | . | . | .
CCN(CC)S(=O)(=O)c1cc(C(=O)OCC(=O)c2ccc3c(c2)NC(=O)CO3)ccc1Cl | . | 100 | . | . | . | 18% | . | . | .
Cc1cc(=O)oc2cc(OCC(=O)NCCN3CCOCC3)c(Cl)cc12 | . | . | . | . | . | / | / | / | /
Cc1cccc2c1NC(=O)C2(c1ccc(O)cc1)c1ccc(O)cc1 | . | . | . | . | . | / | / | / | /
Cc1ccc(S(=O)(=O)N2CCN(S(=O)(=O)N3CCC(C)CC3)CC2)c(C)c1 | . | . | . | . | . | / | / | / | /
O=C(CN1C(=O)/C(=C\c2ccccc2Cl)Sc2ccccc21)NCCCN1CCOCC1 | . | . | . | . | . | / | / | / | /

High-throughput results as filed in PubChem BioAssay.
